Results reported in ChEMBL document CHEMBL1156965, “Design, synthesis and antimalarial/anticancer evaluation of spermidine linked artemisinin conjugates designed to exploit polyamine transporters in Plasmodium falciparum and HL-60 cancer cell lines” (Bioorg Med Chem, 2010).

What was measured:
[1] = system: HL-60; test: Antitumor activity against human HL60 cells after 72 hrs by MTT assay; format: functional, cell-based; settings: HL-60, 72 h
How it was run: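 HL-60 cells in RPMI-1640 with 10% FBS and 1% L-glutamine, passages 5–15, viability >95%. 2.5 × 10^4 cells/well exposed to 0.01–100 µM for 72 h, DMSO final <0.5% v/v. MTT added for 4 h at 37 °C, then SDS/DMF lysis for 4 h. A570, reference 590 nm, as % of vehicle. Quadruplicate, ≥3 experiments. IC50 from individual curves.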

[2] = system: Plasmodium falciparum; test: Antimalarial activity against chloroquine-sensitive Plasmodium falciparum 3D7 infected in human erythrocytes assessed as [3H]hypoxanthine incorporation after 24 hrs by liquid scintillation and luminescence counting; format: functional, organism-based
How it was run: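 3D7 P. falciparum kept in human erythrocytes in RPMI-1640 with 25 mM HEPES, 32 mM NaHCO3, 10% human serum, under 3% O2/4% CO2/93% N2. Assay at 2% parasitemia, 0.5% haematocrit, triplicate, 37 °C. 0.5 µCi [3H]-hypoxanthine added after 24 h, then 24 h more (48 h total). Harvested and scintillation counted. IC50 by probit interpolation of log dose–response versus control wells.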

## C[C@H]1[C@@H](CCNCCCN(CCCCNC(=O)OC(C)(C)C)C(=O)OC(C)(C)C)O[C@@H]2O[C@@]3(C)CC[C@H]4[C@H](C)CC[C@@H]1[C@@]24OO3
[1]
  IC50: 16600 nM
[2]
  IC50: 0.76 nM

## C[C@@H]1CC[C@H]2[C@@H](C)C(=O)O[C@@H]3O[C@@]4(C)CC[C@@H]1[C@]32OO4 [ARTEMISININ]
[2]
  IC50: 9.2 nM

## C[C@H]1[C@@H](CCNCCCCNCCCN)O[C@@H]2O[C@@]3(C)CC[C@H]4[C@H](C)CC[C@@H]1[C@@]24OO3
[1]
  IC50: 17800 nM
[2]
  IC50: 259 nM

## C[C@H]1[C@@H](CC(=O)NCCCN(CCCCNC(=O)OC(C)(C)C)C(=O)OC(C)(C)C)O[C@@H]2O[C@@]3(C)CC[C@H]4[C@H](C)CC[C@@H]1[C@@]24OO3
[1]
  IC50: 31200 nM
[2]
  IC50: 4.3 nM

## C[C@H]1[C@@H](CC(=O)NCCCCNCCCN)O[C@@H]2O[C@@]3(C)CC[C@H]4[C@H](C)CC[C@@H]1[C@@]24OO3
[1]
  IC50: 35200 nM
[2]
  IC50: 727 nM

## C[C@H]1[C@@H](CCN(CCCN)CCCCN)O[C@@H]2O[C@@]3(C)CC[C@H]4[C@H](C)CC[C@@H]1[C@@]24OO3
[1]
  IC50: > 100000 nM
[2]
  IC50: 15.2 nM

## C[C@H]1[C@@H](CC(=O)NCCCNCCCCN)O[C@@H]2O[C@@]3(C)CC[C@H]4[C@H](C)CC[C@@H]1[C@@]24OO3
[1]
  IC50: 47700 nM
[2]
  IC50: 81 nM

## C[C@H]1[C@@H](CC(=O)N(CCCCNC(=O)OC(C)(C)C)CCCNC(=O)OC(C)(C)C)O[C@@H]2O[C@@]3(C)CC[C@H]4[C@H](C)CC[C@@H]1[C@@]24OO3
[1]
  IC50: > 100000 nM
[2]
  IC50: 4.8 nM

## C[C@H]1[C@@H](CC(=O)N(CCCN)CCCCN)O[C@@H]2O[C@@]3(C)CC[C@H]4[C@H](C)CC[C@@H]1[C@@]24OO3
[1]
  IC50: > 100000 nM
[2]
  IC50: 108 nM

## C[C@H]1[C@@H](CCNCCCNCCCCN)O[C@@H]2O[C@@]3(C)CC[C@H]4[C@H](C)CC[C@@H]1[C@@]24OO3
[1]
  IC50: 29200 nM
[2]
  IC50: 350 nM

## C[C@H]1[C@@H](CC(=O)NCCCCN(CCCNC(=O)OC(C)(C)C)C(=O)OC(C)(C)C)O[C@@H]2O[C@@]3(C)CC[C@H]4[C@H](C)CC[C@@H]1[C@@]24OO3
[1]
  IC50: 22000 nM
[2]
  IC50: 2.6 nM

## C[C@H]1[C@@H](CCNCCCCN(CCCNC(=O)OC(C)(C)C)C(=O)OC(C)(C)C)O[C@@H]2O[C@@]3(C)CC[C@H]4[C@H](C)CC[C@@H]1[C@@]24OO3
[1]
  IC50: 11600 nM
[2]
  IC50: 0.21 nM

## C[C@H]1[C@@H](CCN(CCCCNC(=O)OC(C)(C)C)CCCNC(=O)OC(C)(C)C)O[C@@H]2O[C@@]3(C)CC[C@H]4[C@H](C)CC[C@@H]1[C@@]24OO3
[1]
  IC50: > 100000 nM
[2]
  IC50: > 100 nM
